ChEMBL document CHEMBL1141335, “Epicoccamides B-D, glycosylated tetramic acid derivatives from an Epicoccum sp. associated with the tree fungus Pholiota squarrosa” (J Nat Prod, 2007)
The source made the active and inactive calls. The calls are words filed in the database; no cut-off is given here.

What was measured:
[1] = Antiproliferative activity against mouse L929 cells; format: cell-based
K562 = assay: Antiproliferative activity against human K562 cells; format: functional
HeLa = assay: Cytotoxicity against human HeLa cells; format: functional; conditions: for CC50: Homo sapiens, HeLa
Method in brief: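 HeLa Ohio cells grown 2 days to confluent monolayers, then growth medium replaced with nine 2-fold compound dilutions in test medium. Incubated 72 h at 37 °C, 5% CO2. Cells fixed, washed and stained, with OD read at 660 nm. Viability taken as % of six untreated controls. CC50 calculated from the mean dose–response curve of two assays.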

[2] = test system: Remotididymella destructiva; assay: Induction of morphogenesis in Phoma destructiva at 1.7 mM; format: functional, organism-based
Method in brief: (§1)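 Phoma destructiva vegetative mycelium grown on malt agar plates (malt extract, glucose, yeast extract, (NH4)2SO4, pH 6.0), set up like an agar-well diffusion assay. 50 µL of purified metabolite placed in 9 mm agar wells. Plates incubated for three days, then scored visually for changes in pigment and aerial mycelium formation.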

[3] = test system: Remotididymella destructiva; assay: Induction of pigment formation in Phoma destructiva at 1.7 mM; format: functional, organism-based; method in brief: as §1

SMILES	GI50 [1]	GI50 (K562)	CC10 (HeLa)	CC50 (HeLa)	Activity [2]	Activity [3]
CC(CCCCCCCCCCCCCCO[C@@H]1O[C@H](CO)[C@@H](O)[C@H](O)[C@@H]1O)C(=O)C1=C(O)N(C)C(C)C1=O (stereo partly drawn)	> 90 µM	> 90 µM	51.3 µM	> 90 µM		
CC(CCCCCCCCCCCCCCCCO[C@@H]1O[C@H](CO)[C@@H](O)[C@H](O)[C@@H]1O)C(=O)C1=C(O)N(C)C(C)C1=O (stereo partly drawn) [EPICOCCAMIDE D]	50.5 µM	33.3 µM	11.6 µM	17 µM	Active	Active
CC(=O)O[C@@H]1[C@H](O)[C@H](OCCCCCCCCCCCCCCC(C)C(=O)C2=C(O)N(C)C(C)C2=O)O[C@H](CO)[C@H]1O (stereo partly drawn)	71.1 µM	52.7 µM	26.2 µM	44.2 µM		
CC(=O)OC[C@H]1O[C@@H](OCCCCCCCCCCCCCCC(C)C(=O)C2=C(O)N(C)C(C)C2=O)[C@@H](O)[C@@H](O)[C@@H]1O (stereo partly drawn) [EPICOCCAMIDE C]	57.2 µM	33.7 µM	13.6 µM	29 µM		
